Screening data (PubChem)
NPY Y2 blocker – blocks the human neuropeptide Y Y2 receptor | P49146 | NPY-Y2 expressing cells, antagonist mode | inhibition, % at 2.7 µM | hit rate 0.99% among 140,000 | AID 793; in the data active means inhibition above about 17%;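 further: 0% = vehicle with agonist challenge and 100% = reference antagonist with challenge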
Target sequence (P49146 whole entry, looked up): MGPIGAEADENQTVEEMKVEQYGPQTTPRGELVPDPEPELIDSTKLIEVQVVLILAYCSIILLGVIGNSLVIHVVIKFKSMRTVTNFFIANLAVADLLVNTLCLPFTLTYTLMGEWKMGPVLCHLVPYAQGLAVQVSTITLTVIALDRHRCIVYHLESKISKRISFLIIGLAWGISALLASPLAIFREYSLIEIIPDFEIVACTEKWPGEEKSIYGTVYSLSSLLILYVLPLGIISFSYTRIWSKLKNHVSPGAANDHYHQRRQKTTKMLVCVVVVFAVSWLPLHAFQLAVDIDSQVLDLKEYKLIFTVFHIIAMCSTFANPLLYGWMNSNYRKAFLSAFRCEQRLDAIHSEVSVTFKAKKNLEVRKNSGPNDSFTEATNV
NPY1 pot ag – potentiates or activates human NPY-Y1 receptor; P25929; hit rate 0.37% among 220,000; AID 1304; activation, % at 3.6 µM; NPY-Y1 expressing cells, potentiator/agonist activation; in the data active means activation above about 33%, passing the limit was not always enough;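 further: cells stimulated with NPY at EC10 then isoproterenol at EC100; 0% = low agonist plus stimulus and 100% = saturating agonist plus stimulus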
NPY-Y1 antag – NPY-Y1 (human) receptor antagonism. HEK293-CNG Y1 cells, membrane potential fluorescence; NPY at EC95, then isoproterenol. AID 1040. P25929. hit rate 1% among 200,000. inhibition, % at 3.6 µM;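 active means inhibition above the campaign mean inhibition of all tested compounds plus 3 SD, cut at about 20% in these data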;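 further: 0% = DMSO wells given NPY plus isoproterenol and 100% = isoproterenol alone without NPY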
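Benchmarks – high control isoproterenol alone, low control NPY with isoproterenol · Material – HEK293 Y1/CNG channel cell line · Times – dye 3 h, compound 60 min room temperature, stimulation 45 min · Probe or stimulus – NPY (25 nM), isoproterenol (1 µM), Ro 20-1724 (25 µM) · Evaluation – % inhibition of NPY effect · Signal – fluorescence, membrane potential probe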
NPY2 pot ag – potentiators or agonists of human neuropeptide Y receptor Y2; cells expressing NPY-Y2, potentiator/agonist read-out; activation, % at 3.6 µM; P49146; AID 1359; hit rate 0.45% among 220,000; in the data active means activation above about 27%;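 further: cells stimulated with NPY near EC25 plus isoproterenol at EC100; 0% = vehicle plus submaximal agonist and 100% = vehicle plus saturating agonist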
NPY-Y1 pot conf – human NPY-Y1 potentiation or agonism, confirmation; shares compounds with NPY1 pot ag; cell-based NPY-Y1 potentiator/agonist assay; activation, % at 3.6 µM; hit rate 20% among 280; AID 1546; in the data active means activation above about 45%;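 further: cells challenged with NPY at its EC10 plus isoproterenol stimulus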
NPY-Y2 counter – potentiates or activates NPY-Y2, counter-screen for NPY-Y1 hits; shares compounds with NPY1 pot ag; hit rate 20% among 280; activation, % at 3.6 µM; HEK293-CNG cells, membrane-potential fluorescence (FLIPR), 1536-well; in the data active means activation above about 33%
NPY-Y1 agonist – human NPY-Y1 agonism as potentiator counter-screen; shares compounds with NPY1 pot ag; HEK293 Y1-CNGC, membrane potential fluorescence, agonist mode; activation, % at 3.6 µM; hit rate 50% among 280; AID 1697;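 active means percent activation above the mean of DMSO-only control wells plus 3 SD of those wells, cut at about 18% in these data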;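 further: cells challenged with isoproterenol plus Ro 20-1724 with no NPY in test wells; Y1 agonism lowers isoproterenol-driven cAMP and reduces probe fluorescence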
NPY-Y2 agonist – activates human NPY-Y2, counter-screen for NPY-Y1 hits; activation, % at 3.6 µM; hit rate 67% among 280; HEK293 Y2-CNGC, membrane potential fluorescence, agonist mode; shares compounds with NPY1 pot ag;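 active means activation above the solvent-only control wells' mean plus 3 SD, cut at about 11% in these data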;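 further: 0% = DMSO with isoproterenol and 100% = 40 nM NPY maximal response; agonism lowers cAMP so well fluorescence drops in active wells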
CNGC counter – CNG channel inhibition, counter-screen for NPY-Y1 potentiators | shares compounds with NPY1 pot ag | HEK293-CNG parental, isoproterenol cAMP, membrane potential fluorescence | inhibition, % at 3.6 µM | hit rate 42% among 280;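 active means inhibition above the mean of stimulated solvent-only control wells plus 3 SD, cut at about 22% in these data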;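 further: 0% = isoproterenol-stimulated DMSO wells and 100% = unstimulated DMSO wells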
Active calls of the source: *; · = no result given. A selection: hits, their analogues and other compounds. The true share with any hit is near 1.8%.

SMILES	NPY Y2 blocker	NPY1 pot ag	NPY-Y1 antag	NPY2 pot ag	NPY-Y1 pot conf	NPY-Y2 counter	NPY-Y1 agonist	NPY-Y2 agonist	CNGC counter
C=CCNCCOc1ccc(C)cc1[N+](=O)[O-]	·	39*	-2	4	0	5	-2	4	3
COc1cc(SC)ccc1C(=O)NCc1ccccc1	4	-18	-4	-5	·	·	·	·	·
O=C(c1ccc2c3c(cccc13)CC2)C1CCCN(Cc2ccncc2)C1 (stereo unspecified)	·	77*	1	2	-27	-4	-33	-7	-7
Cc1noc(-c2ccc(C(F)(F)F)cc2)c1NC(=O)Nc1ccc(Cl)cc1	·	63*	·	12	53*	31	53*	25*	37*
CC(C)NC(=O)C1CCN(C2CCN(C(=O)c3ccc4cccc(F)c4n3)CC2)CC1	·	5	·	-5	·	·	·	·	·
O=C(Nc1ccc(N2CCCCC2)c(Cl)c1)c1ccc(N2CCOCC2)c([N+](=O)[O-])c1	0	42*	-5	10	48*	37*	34*	40*	25*
C#CCSc1nc(-c2ccccc2)cc(C(F)(F)F)c1C#N	13	-32	16	-37	·	·	·	·	·
COc1ccc2cc(C#N)c(SCC(=O)N3CC(=O)Nc4ccccc43)nc2c1	·	-2	·	2	·	·	·	·	·
CC(C)N(C(=O)c1sc2cc([N+](=O)[O-])ccc2c1Cl)C(C)C	4	85*	1	23	9	7	-2	18*	6
CCOC(=O)C1=C(c2ccccc2)NC(=O)NC1c1cc(Br)c(O)c(OC)c1 (stereo unspecified)	·	42*	-3	12	0	3	-3	1	-2
CC1(C)CC(=O)C=C(NCCO)C1	1	-9	-7	-17	·	·	·	·	·
Cc1ccc(S(=O)(=O)N(CC(=O)N2CCC(C)CC2)Cc2ccccc2F)cc1	1	79*	3	20	-5	0	-10	-6	1
CCn1cc(C(=O)Nc2ccccc2)c(=O)c2ccc(C)nc21	·	17	-1	-4	·	·	·	·	·
FC(F)(F)c1cccc(NC(=S)Nc2ccc(Cl)c(Cl)c2)c1	·	45*	·	33	26	29	7	25*	19
Cc1[nH]c2ccccc2c1N=Nc1ccc(F)cc1	·	39*	-7	19	40	28	33*	30*	26*
CC(C)(C)NC(=O)C(c1ccc(O)cc1)N(C(=O)Cn1nnc(-c2ccc(F)cc2)n1)c1ccccc1F (stereo unspecified)	·	52*	-1	-6	14	5	19*	16*	20
Cc1noc(C)c1C(=O)N1CC(C)OC(C)C1 (stereo unspecified)	1	4	13	1	·	·	·	·	·
O=C(N/N=C/c1c[nH]c2ccc(Br)cc12)C1CC1	·	58*	·	28	40	34*	50*	43*	47*
O=C(Cn1ccc(C(F)(F)F)n1)N=Nc1c(O)[nH]c2ccc(Br)cc12	·	7	1	0	·	·	·	·	·
O=C(NCc1ccc(Cl)cc1)C(=O)NCC1OCCN1C(=O)c1ccc(Cl)cc1 (stereo unspecified)	·	12	3	-6	·	·	·	·	·
COc1cc(/C=N/NC(=O)C(Cc2c[nH]c3ccccc23)NC(=O)OCC(C)C)cc([N+](=O)[O-])c1OCc1ccccc1 (stereo unspecified)	·	39*	-4	25	34	30	24*	38*	25*
CCOc1ccc(NC(=S)NNC(=S)Nc2cccc(C(F)(F)F)c2)cc1	·	54*	·	31	29	21	24*	32*	5
CCn1c(SCC(=O)Nc2ccc3c(c2)oc2ccccc23)nnc1-c1ccc(N)cc1	-4	46*	1	20	43	37*	38*	43*	21
CCOC(=O)Cn1c(=O)oc2cc(S(=O)(=O)NCc3cccs3)ccc21	2	33*	-9	27	48*	27	46*	29*	61*
O=C1CCC2S/C(=C/Nc3ccc(C(F)(F)F)cc3)C(=O)N12 (stereo unspecified)	·	39*	-4	18	35	18	22*	25*	30*
SMILES	NPY Y2 blocker	NPY1 pot ag	NPY-Y1 antag	NPY2 pot ag	NPY-Y1 pot conf	NPY-Y2 counter	NPY-Y1 agonist	NPY-Y2 agonist	CNGC counter
CN(C)Cc1c(O)ccc2oc(Cc3ccccc3)cc12	8	53*	1	21	16	18	21*	26*	-1
O=C(Nc1ccc(-c2nnco2)cc1)c1ccccc1	1	4	-1	-10	·	·	·	·	·
CCOc1c(OC(C)=O)ccc(/C=C/c2ccc3cccc(OC(C)=O)c3n2)c1[N+](=O)[O-]	0	22	-12	24	·	·	·	·	·
CC(=O)c1sc(Nc2nc3ccc(F)cc3s2)nc1C	-5	45*	-20	17	28	15	16	20*	19
Cc1cccnc1NC(=O)CCNS(=O)(=O)c1ccc2c(c1)c(=O)n(C)c(=O)n2C	·	-6	1	4	·	·	·	·	·
O=C(CCCCCCN1C(=O)c2ccccc2C1=O)N1CCC(c2ccccc2)C1 (stereo unspecified)	7	-15	13	-28	·	·	·	·	·
COc1ccc2nc(NC(=O)CCc3ccc(OC)c(OC)c3)sc2c1	·	4	2	10	·	·	·	·	·
COc1ccc(CCn2c(C)cc(C(=O)CSc3nnnn3-c3ccccc3)c2C)cc1	3	65*	1	-7	-52	-24	-35	-18	-30
COc1cccc(N2C(C(C)=O)=NN(c3ccccc3)C2c2ccc(N3CCOCC3)cc2)c1 (stereo unspecified)	2	-2	0	9	·	·	·	·	·
CCOC(=O)CSc1nc(=O)n2ccccc2n1	·	68*	7	-20	2	-3	2	-6	-5
Cn1nc(C(F)(F)F)c(-c2ccc(F)cc2)c1NC(=O)Nc1ccc(F)cc1	·	48*	·	38	59*	45*	58*	52*	49*
CC1CCCN(C(=O)CSc2nnc3n(C4CCCC4)c(=O)c4ccccc4n23)C1 (stereo unspecified)	0	53	-6	19	·	·	·	·	·
COc1cc(=O)n(C)c2ccccc12	2	50*	3	0	-7	-4	-7	9	9
CC(=O)c1ccc(NC(=S)NC(C)c2ccc(Cl)cc2Cl)cc1 (stereo unspecified)	·	37*	-5	25	48*	27	37*	35*	36*
